Test results as given in ChEMBL document CHEMBL4609987, “Structure-activity relationship study of the pyridine moiety of isothiazolo[4,3-b]pyridines as antiviral agents targeting cyclin G-associated kinase” (Bioorg Med Chem, 2020).

Assays:
[1] = target: T1, Cyclin-G-associated kinase (Homo sapiens, UniProt O14976); assay: Inhibition of tracer 222 binding to recombinant human GST-tagged GAK (1 to 329 residues) expressed in insect cells incubated for 1 hr by Lanthascreen assay
T1 sequence (O14976 whole entry): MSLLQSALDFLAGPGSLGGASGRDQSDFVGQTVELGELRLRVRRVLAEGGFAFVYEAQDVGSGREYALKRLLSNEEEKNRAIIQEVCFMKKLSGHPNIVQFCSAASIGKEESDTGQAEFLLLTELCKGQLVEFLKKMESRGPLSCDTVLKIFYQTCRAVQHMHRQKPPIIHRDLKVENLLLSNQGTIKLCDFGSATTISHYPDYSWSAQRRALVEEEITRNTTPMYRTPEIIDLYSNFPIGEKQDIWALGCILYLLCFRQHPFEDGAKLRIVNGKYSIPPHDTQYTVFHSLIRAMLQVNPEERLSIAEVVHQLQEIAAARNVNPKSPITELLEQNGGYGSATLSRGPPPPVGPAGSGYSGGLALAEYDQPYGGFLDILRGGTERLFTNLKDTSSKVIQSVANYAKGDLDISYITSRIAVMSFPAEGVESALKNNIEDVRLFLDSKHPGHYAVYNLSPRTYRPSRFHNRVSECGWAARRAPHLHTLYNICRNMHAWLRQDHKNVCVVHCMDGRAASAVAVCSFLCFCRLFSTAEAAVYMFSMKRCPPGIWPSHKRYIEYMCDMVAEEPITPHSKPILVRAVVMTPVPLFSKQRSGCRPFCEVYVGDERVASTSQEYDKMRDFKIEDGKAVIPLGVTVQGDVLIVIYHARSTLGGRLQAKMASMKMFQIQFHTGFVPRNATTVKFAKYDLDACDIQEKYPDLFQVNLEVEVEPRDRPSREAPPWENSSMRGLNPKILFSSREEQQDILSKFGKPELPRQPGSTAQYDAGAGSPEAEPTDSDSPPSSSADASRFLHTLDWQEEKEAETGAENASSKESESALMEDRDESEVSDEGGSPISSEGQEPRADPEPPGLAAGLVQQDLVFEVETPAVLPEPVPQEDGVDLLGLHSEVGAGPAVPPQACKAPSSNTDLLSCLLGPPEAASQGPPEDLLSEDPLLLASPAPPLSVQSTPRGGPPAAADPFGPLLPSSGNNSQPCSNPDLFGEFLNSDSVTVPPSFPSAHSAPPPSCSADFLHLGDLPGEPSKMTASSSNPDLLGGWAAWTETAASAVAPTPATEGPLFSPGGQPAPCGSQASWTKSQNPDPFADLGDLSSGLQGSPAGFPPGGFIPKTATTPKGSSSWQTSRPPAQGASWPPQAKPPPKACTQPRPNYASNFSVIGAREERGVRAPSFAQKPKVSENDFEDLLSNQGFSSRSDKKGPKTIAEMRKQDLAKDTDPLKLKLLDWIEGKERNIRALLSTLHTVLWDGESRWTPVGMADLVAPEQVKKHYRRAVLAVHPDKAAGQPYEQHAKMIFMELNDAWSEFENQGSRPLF

[2] = Cytotoxicity against human HuH7 cells assessed as reduction in cell viability incubated for 48 hrs by alamar blue reagent based cell viability assay; parameters: species or system Huh-7
Method in brief: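 Run in parallel on the same DENV2-infected Huh7 cultures (MOI 0.05, 4 h infection). Viability measured with AlamarBlue per the manufacturer's protocol, with fluorescence detected at 560 nm. CC50 calculated as the half-maximal cytotoxic concentration.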

dengue virus type 2 = assay: Antiviral activity against Dengue virus 2 infected in human HuH7 cells incubated for 48 hrs by luciferase reporter gene assay; settings: Huh-7, 48 h

Compound	IC50 [1] [µM]	CC50 at 48 h [2] [µM]	EC50 (dengue virus type 2) [µM]
COc1cc(-c2cnc3c(N4C[C@@H](C)O[C@@H](C)C4)snc3c2)ccc1N	0.0394	> 25	0.82
COc1cc(-c2cnc3c(N4C[C@@H](C)O[C@@H](C)C4)snc3c2)ccc1C(=O)NCc1ccccc1	–	> 10	5.83
C[C@@H]1CN(c2snc3cc(/C=C/c4ccccc4)cnc23)C[C@H](C)O1	> 3.33	–	–
COc1cccc(-c2ccc3nsc(N4C[C@@H](C)O[C@@H](C)C4)c3n2)c1	–	> 10	> 10
C[C@@H]1CN(c2snc3cc(C#Cc4ccccc4)cnc23)C[C@H](C)O1	> 10	–	–
COc1ccc(-c2ccc3nsc(N4C[C@@H](C)O[C@@H](C)C4)c3n2)cc1OC	–	> 10	1.05
COc1cc(-c2cnc3c(N4C[C@@H](C)O[C@@H](C)C4)snc3c2)cc(OC)c1OC	–	> 10	2.79
COc1cc(-c2cnc3c(N4C[C@@H](C)O[C@@H](C)C4)snc3c2)ccc1C(=O)N1CCCC1	–	> 10	8.85
COc1cc(-c2cnc3c(N4C[C@@H](C)O[C@@H](C)C4)snc3c2)ccc1C(=O)Nc1ccccc1	> 0.37	–	–
COc1cc(-c2cnc3c(N4C[C@@H](C)O[C@@H](C)C4)snc3c2)ccc1C(=O)O	–	> 10	> 10
COc1cc(-c2cnc3c(N4C[C@@H](C)O[C@@H](C)C4)snc3c2)ccc1C(N)=O	–	> 10	10.1
COc1ccc(-c2cnc3c(N4C[C@@H](C)O[C@@H](C)C4)snc3c2)cn1	> 3.33	–	–
C[C@@H]1CN(c2snc3ccc(-c4ccc(C(F)(F)F)cc4)nc23)C[C@H](C)O1	> 0.37	–	–
C#Cc1cccc(Nc2ncnc3cc(OCCOC)c(OCCOC)cc23)c1 [ERLOTINIB]	–	> 10	1.22
